From ChEMBL document CHEMBL4138319, “Discovery, Synthesis, Pharmacological Profiling, and Biological Characterization of Brintonamides A-E, Novel Dual Protease and GPCR Modulators from a Marine Cyanobacterium” (J Med Chem, 2018)
Active and inactive are the calls of the source. The calls are words filed in the database; no cut-off is given here. Square brackets hold non-standard residues; d marks the D form. Peptide text beside a SMILES is read from it. * marks the point of attachment. X1 = CC[C@H](C)[C@@H](OC(=O)/C=C/c1ccccc1)C(=O)*; dNMeF = CN[C@H](Cc1ccccc1)C(=O)O; NMeL = CN[C@@H](CC(C)C)C(=O)O

What was measured:
Chymase = target: T1, Chymase (Homo sapiens, UniProt P23946); assay: Inhibition of chymase (unknown origin) by fluorescence assay
T1 sequence (P23946 whole entry): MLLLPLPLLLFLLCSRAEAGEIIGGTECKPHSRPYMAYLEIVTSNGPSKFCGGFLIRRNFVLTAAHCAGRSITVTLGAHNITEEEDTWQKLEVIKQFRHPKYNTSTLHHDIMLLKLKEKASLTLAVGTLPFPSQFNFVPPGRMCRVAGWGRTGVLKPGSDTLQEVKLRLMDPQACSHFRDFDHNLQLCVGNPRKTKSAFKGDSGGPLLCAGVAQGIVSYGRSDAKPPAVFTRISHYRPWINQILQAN
Summary of the method: (§1)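 Activity followed as a time course of rising fluorescence from a fluorescently labelled peptide substrate. The initial linear slope (signal/min) was used.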

Oxytocin receptor = target: T2, Oxytocin receptor (Homo sapiens, UniProt P30559); assay: Antagonist activity at human OXTR expressed in CHOK1 cells assessed as oxytocin-induced beta-arrestin recruitment pre-incubated for 30 mins before oxytocin stimulation for 90 or 180 mins by chemiluminescence method; type: functional, cell-based
T2 sequence (P30559 whole entry): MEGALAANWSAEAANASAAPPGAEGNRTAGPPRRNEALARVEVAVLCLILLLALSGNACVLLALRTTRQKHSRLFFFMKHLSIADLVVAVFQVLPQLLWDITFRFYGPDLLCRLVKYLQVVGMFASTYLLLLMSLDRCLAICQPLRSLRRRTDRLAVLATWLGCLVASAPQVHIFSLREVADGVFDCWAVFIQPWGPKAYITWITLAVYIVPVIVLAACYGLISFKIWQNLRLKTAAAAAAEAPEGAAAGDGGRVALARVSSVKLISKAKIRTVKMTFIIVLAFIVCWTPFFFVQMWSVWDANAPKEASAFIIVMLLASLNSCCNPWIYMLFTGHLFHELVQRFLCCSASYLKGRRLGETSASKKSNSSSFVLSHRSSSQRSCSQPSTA
Summary of the method: (§2)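 PathHunter β-arrestin complementation assay, antagonist mode. Cells co-express ProLink-tagged GPCR and enzyme-acceptor-tagged β-arrestin and are pre-incubated with sample for 30 min at 37 °C or room temperature. Dose-response: 10 points, 3-fold dilutions from 20 μM, in duplicate.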

Kallikrein-7 [1] = target: T3, Kallikrein-7 (Homo sapiens, UniProt P49862); assay: Inhibition of kallikrein 7 (unknown origin) by fluorescence assay
Summary of the method: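 Protease panel screen: 10-dose titrations, 3-fold serial dilution from 100 μM, singlet. Protease activity is followed as the time-course rise in fluorescence from a labeled peptide substrate, and the initial linear slope (signal/min) is analysed.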
Target sequence in this assay (P49862 whole entry): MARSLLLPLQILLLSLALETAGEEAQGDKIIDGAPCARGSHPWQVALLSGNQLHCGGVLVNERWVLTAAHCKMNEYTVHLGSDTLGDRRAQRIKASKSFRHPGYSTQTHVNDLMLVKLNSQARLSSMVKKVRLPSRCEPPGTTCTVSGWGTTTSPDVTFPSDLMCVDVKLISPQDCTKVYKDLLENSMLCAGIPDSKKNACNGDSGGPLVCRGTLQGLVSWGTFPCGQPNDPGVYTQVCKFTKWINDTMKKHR

[2] = target: T4, C-C chemokine receptor type 10 (Homo sapiens) (UniProt P46092); assay: Antagonist activity at CCR10 in human MDA-MB-231 cells assessed as inhibition of CCL27-induced proliferation up to 10 uM preincubated for 2 hrs followed by CCL27 addition measured after 48 hrs by MTT assay; type: functional, cell-based
T4 sequence (whole entry): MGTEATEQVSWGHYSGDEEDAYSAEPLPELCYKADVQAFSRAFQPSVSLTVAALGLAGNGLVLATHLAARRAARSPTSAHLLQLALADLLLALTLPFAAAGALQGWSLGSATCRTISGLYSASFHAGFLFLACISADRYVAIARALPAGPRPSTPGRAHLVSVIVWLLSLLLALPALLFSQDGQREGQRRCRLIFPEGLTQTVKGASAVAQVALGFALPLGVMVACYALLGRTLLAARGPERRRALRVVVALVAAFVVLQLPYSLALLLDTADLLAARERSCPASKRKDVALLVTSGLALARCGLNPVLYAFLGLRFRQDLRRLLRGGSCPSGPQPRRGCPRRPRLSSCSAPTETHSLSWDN
Summary of the method: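 MDA-MB-231 cells are seeded at 10,000/well in serum-free DMEM for 24 h, then pretreated with compound for 2 h. CCL27 is added at 1 μg/mL final for 48 h. Viability is measured by MTT and compared with solvent control, mean ± SD, n = 3.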

Substance-K receptor = target: T5, Substance-K receptor (Homo sapiens, UniProt P21452); assay: Antagonist activity at human TACR2 expressed in CHOK1 cells assessed as substance P-induced beta-arrestin recruitment pre-incubated for 30 mins before substance P stimulation for 90 or 180 mins by chemiluminescence method; type: functional, cell-based; summary of the method: as §2
T5 sequence (P21452 whole entry): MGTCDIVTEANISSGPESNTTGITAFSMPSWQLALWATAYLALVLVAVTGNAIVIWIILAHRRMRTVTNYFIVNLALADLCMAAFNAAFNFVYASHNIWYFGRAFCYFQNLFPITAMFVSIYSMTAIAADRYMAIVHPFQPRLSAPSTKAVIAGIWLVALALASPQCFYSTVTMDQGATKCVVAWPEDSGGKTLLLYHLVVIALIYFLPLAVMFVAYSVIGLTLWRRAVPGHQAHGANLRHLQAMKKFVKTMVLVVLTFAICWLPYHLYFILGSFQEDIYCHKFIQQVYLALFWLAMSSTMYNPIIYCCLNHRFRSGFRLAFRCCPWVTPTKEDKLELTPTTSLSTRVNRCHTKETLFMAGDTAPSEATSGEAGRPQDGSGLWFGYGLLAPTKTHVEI

Kallikrein-7 [3] = target: T3, Kallikrein-7; assay: Inhibition of kallikrein 7-mediated Dsg-2 shedding in human MDA-MB-468 cells at 0.01 to 10 uM incubated for 48 hrs by ELISA; type: cell-based
Target sequence in this assay (P49862 30-253 limits assumed): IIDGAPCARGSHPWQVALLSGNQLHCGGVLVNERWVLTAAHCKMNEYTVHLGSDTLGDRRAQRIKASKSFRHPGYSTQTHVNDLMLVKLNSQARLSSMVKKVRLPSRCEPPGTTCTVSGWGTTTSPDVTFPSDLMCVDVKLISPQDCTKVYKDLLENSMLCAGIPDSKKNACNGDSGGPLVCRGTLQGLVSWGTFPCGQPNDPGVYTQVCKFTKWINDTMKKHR

Caspase-14 = target: T6, Caspase-14 (Homo sapiens, UniProt P31944); assay: Inhibition of human caspase 14 using Ac-WEHD-AMC fluorogenic peptide as substrate by fluorescence assay; summary of the method: as §1
T6 sequence (P31944 whole entry): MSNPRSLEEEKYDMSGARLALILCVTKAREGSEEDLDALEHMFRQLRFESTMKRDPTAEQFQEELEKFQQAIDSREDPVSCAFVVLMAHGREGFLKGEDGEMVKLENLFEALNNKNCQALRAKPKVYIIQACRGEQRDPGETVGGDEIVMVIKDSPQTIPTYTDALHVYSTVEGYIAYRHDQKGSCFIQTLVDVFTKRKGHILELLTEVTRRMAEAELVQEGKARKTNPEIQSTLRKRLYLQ

[4] = target: Atypical chemokine receptor 3 (Homo sapiens, UniProt P25106); assay: Agonist activity at human CXCR7 expressed in CHOK1 cells assessed as induction of beta-arrestin recruitment at 10 uM by chemiluminescence method; type: functional, cell-based
[5] = target: T7, Oxytocin receptor (Homo sapiens) (UniProt P30559); assay: Antagonist activity at human OXTR expressed in CHOK1 cells assessed as oxytocin-induced beta-arrestin recruitment at 10 uM pre-incubated for 30 mins before oxytocin stimulation for 90 or 180 mins by chemiluminescence method; type: functional, cell-based; set-up: scale not given: the % may be the effect or the level left
T7 sequence (whole entry): T2 sequence (P30559 whole entry)

Sequence of Atypical chemokine receptor 3 (P25106 whole entry): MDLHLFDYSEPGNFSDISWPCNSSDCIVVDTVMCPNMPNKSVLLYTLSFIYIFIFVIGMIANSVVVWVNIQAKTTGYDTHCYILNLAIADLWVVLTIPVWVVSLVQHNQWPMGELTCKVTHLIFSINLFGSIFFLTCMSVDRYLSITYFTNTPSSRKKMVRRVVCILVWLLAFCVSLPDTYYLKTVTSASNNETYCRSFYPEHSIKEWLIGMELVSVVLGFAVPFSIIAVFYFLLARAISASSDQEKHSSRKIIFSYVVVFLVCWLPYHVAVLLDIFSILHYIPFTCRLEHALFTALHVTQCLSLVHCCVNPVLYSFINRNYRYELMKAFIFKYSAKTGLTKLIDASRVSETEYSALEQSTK

With `CC[C@H](C)[C@@H](OC(=O)/C=C/c1ccccc1)C(=O)N1CCC[C@H]1C(=O)NCC(=O)N(C)[C@@H](CC(C)C)C(=O)N[C@@H](C)C(=O)N(C)[C@H](Cc1ccccc1)C(=O)N1CCC[C@H]1C(=O)OC` (X1-PG[NMeL]A[dNMeF]P-OMe) the IC50 (Chymase) was 23.2 µM, the IC50 (Oxytocin receptor) was 6.78 µM and the IC50 (Kallikrein-7 [1]) was 18.9 µM. The inhibition [2] was 10%, the IC50 (Substance-K receptor) was 1.79 µM and the inhibition (Kallikrein-7 [3]) was “inactive”. The IC50 (Caspase-14) was 10.1 µM, the Activity [4] was 86% and the Activity [5] was 76%.
